Measurements pooled from the literature.
Protocols differ between the studies behind these lines.
Target: Phosphatidylinositol 3-kinase C2 domain-containing subunit gamma (PIK3C2G, Homo sapiens, UniProt O75747)

observed	action	technique	tested at	quantity	value	Compound
cell-free assay			10 µM	remaining signal	98%	Cc1ccc(NC(=O)c2ccc(C)c(C(F)(F)F)c2)cc1C#Cc1nn(C2CCC(O)CC2)c2ncnc(N)c12 (stereo not shown)
enzyme activity	inhibitor		1 µM	activity vs control	86%	Cc1ccc(C(=O)NCc2ccsc2)cc1C#Cc1cn(C(C)C)c2ncnc(N)c12
enzyme activity	inhibitor	radiometric	1 µM	remaining activity	100%	Cc1cnc(NC2CCOCC2)nc1-n1cnc(C(=O)NC(CN)c2cc(F)cc(Cl)c2)c1 (stereo not shown)
cell-free assay			20 µM	remaining signal	93%	Nc1ncnc2occ(-c3ccc(NC(=O)Nc4cc(C(F)(F)F)ccc4F)cc3)c12
cell-free assay		competition with immobilised ligand	1 µM	remaining binding	72%	CO[C@H]1CC[C@H](CNc2ccc(S(=O)(=O)NC(=O)c3ccc(N4CCN(CC5=C(c6ccc(Cl)cc6)CC(C)(C)CC5)CC4)cc3Oc3cnc4[nH]ccc4c3)cc2[N+](=O)[O-])CC1
enzyme activity	inhibitor		10 µM	inhibition	76%	O=C(CSc1nc2nccnc2c(=O)n1CCc1ccccc1)Nc1nccs1
enzyme activity	inhibitor		1 µM	inhibition	-3%	C=CC(=O)Nc1cc(Nc2nccc(Nc3cc(Cl)c(F)cc3C(C)(C)O)n2)c(OC)cc1N1CC[C@@H](N(C)C)C1
enzyme activity	inhibitor		1 µM	remaining activity	96%	COc1cc(Cl)c(C(=O)N[C@@H](CN[C@H]2CC[C@@H](N)CC2)Cc2ccc(C#N)cc2)cc1-c1ccc(CN[C@H](C)c2ccc(C)cc2)o1
enzyme activity	inhibitor		10 µM	inhibition	16%	CS(=O)(=O)Nc1cccc(-c2csc(NC(=O)CSc3nc4nccnc4c(=O)n3CCc3ccccc3)n2)c1
cell-free assay		competition with immobilised ligand	1 µM	remaining binding	100%	CN(C)CC#Cc1ccc(OCCCc2sc(N3CCc4cccc(C(=O)Nc5nc6ccccc6s5)c4C3)nc2C(=O)O)c(F)c1
enzyme activity	inhibitor		1 µM	inhibition	-6%	CN1CC(Oc2cnc(C#N)cc2-c2ccn3nc(NC(=O)C4CC4)cc3c2)C1
cell-free assay			23.5 nM	remaining signal	85%	Cc1ccc(C(=O)Nc2ccc(CN3CCN(C)CC3)c(C(F)(F)F)c2)cc1C#Cc1cnc2cccnn12
enzyme activity	inhibitor		0.1 µM	activity vs control	103%	Cc1cc(NC(=O)c2cccc3cc(-c4cccc5[nH]nc(N)c45)ccc23)ccc1F
